Source: the EternaBench riboswitch data

Test system: MS2 coat protein
Assay: apparent Kd, MS2 coat protein; higher = weaker binding; RNA-MaP array; FMN 200 µM where present
Procedure, shortened: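 Each design was made on Illumina sequencing-chip clusters by stalled E. coli RNA polymerase and titrated with SNAP-549-labelled MS2 coat protein from 0.7 or 1.5 nM, doubling to 3 µM, in the absence and then the presence of constant ligand. The buffer was 100 mM Tris-HCl pH 7.5, 80 mM KCl, 4 mM MgCl2, BSA, DTT, yeast tRNA and Tween-20. The apparent Kd is the median of filtered per-cluster fits of binding curves, with green signal normalised to red-channel RNA signal and control-cluster median Fmax.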

[1] = designed as: OFF switch for flavin mononucleotide, no ligand
[2] = ligand present: flavin mononucleotide, designed as: OFF switch for flavin mononucleotide

Row | Sequence | apparent Kd [1] [nM] | apparent Kd [2] [nM] | apparent Kd (designed as: ON switch for flavin mononucleotide, no ligand) [nM] | apparent Kd (ligand present: flavin mononucleotide, designed as: ON switch for flavin mononucleotide) [nM]
1 | UCUUUACAUGAGGAUCACCCAUGUGAGGAUAUGGAUUCGCUGGCCGUAGCCAGUGGAUCCAGAAGGCGCGUGAU | 74.7 | 64.9 |  | 
2 | UGAACUAUGUAGAAGGCCCAUAUUUAUACUUAGGGAGGAUAUACAUGAGGAUCACCCAUGUAUAGAGCAAGUGGACUUGUCACU | 17.9 | 20.2 |  | 
3 | UGAACUUCAGAGAAGGUCGAACGGCAACGGUUCGAAGGAUAUCUGGAAACAUGAGGAUCACCCAUGUAACCGGGUGGAUGUCCU | 58.9 | 291 |  | 
4 | UGAGCCUCGUGAGGAUAUACAUGAGGAUCACCCAUGUAAUAAAGUGAACGGAGGAAACUCCGAAUGUAGAAGGCACGAGGCUUA | 18.7 | 146 |  | 
5 | UGAGGACAUGAGGAUCACCCAUGUAAGGAUAUGCGGAGAGAUUGGAGAGGUCGAGGAGGCAGAAGGUACAGGAC | 143 | 74.7 |  | 
6 | UGAUAACAUGUAGGAUAUCCAGCAUUGACCAUCGGAGAAGGACAUGAGGAUCACCCAUGUACCGAUACAAUGGGAUAACGCAAU | 15.4 | 18 |  | 
7 | UGAUAACAUGUAGGAUAUGCAGCAUUGACCACUGCAGAAGGACAUGAGGAUCACCCAUGUAUCCAUACUAUGGGAUCACGCAAU | 24 | 85.5 |  | 
8 | UGAUACAUGAGGGUCUCCCAUGACAUGAGGAUCACCCAUGUGCAGGAUAUACGUGUGAUAAUAUAGUAGAAGGGCAGUCUAUGU | 345 | 577 |  | 
9 | UGAUAGCACAGAGGAUAUGCGUUGUGUUAUCUCUACAUGAGGAUCACCCAUGUAGAAGGCUGUGCUAUCUAAGUCGGAAACGAU | 5.57 | 7.16 |  | 
10 | UGAUAGGACAGAGGAUAUACCGAUAGGAUCUACUAUCGAACAAUCCUCACAUGAGGAUCACCCAUGUAGAAGGCUGUCCUAUCU | 25.2 | 284 |  | 
11 | UGAUAGGACAGAGGAUAUACGUAUAAAUAUCCUCACAUGAGGAUCACCCAUGUAGAAGGCUGUCCUAUCUAAGUCGGAAACGAC | 15.6 | 317 |  | 
12 | UGAUAGGACAGAGGAUAUACGUAUAAUUACCUCUACAUGAGGAUCACCCAUGUAGAAGGCUGUCCUAUCUAAGUCGGAAACGAC | 5.99 | 6.88 |  | 
13 | UGAUAGGACAGAGGAUAUACGUGCUAGAGAUACUAGCAAAAUUUCCUCACAUGAGGAUCACCCAUGUAGAAGGCUGUCCUAUCU | 47.8 | 1100 |  | 
14 | UGAUCACAUGAGGAUCACCCAUGUCAGGAUAUCGUCACUGGAGCUUCGGCUCCAGUGACGAGAAGGGAUAUAAU | 91.5 | 197 |  | 
15 | UGAUCGAGAGAUCUUAGAUUCUGCAAGGAUAUGCAAGAGUUGCGCUUUACAUGAGGAUCACCCAUGUAGAAGGUGUAGAGUCUA | 6.27 | 6.62 |  | 
16 | UGAUCUUUUGUUAGGAUAUGCUGUUUUUUUUUACAGCAGAAGGGACAUGAGGAUCACCCAUGUCUUGUCAUAAA | 11.3 | 18.6 |  | 
17 | UGCACCAACGAGAAGGCACAGAUCCAGCUCUUGACAUGAGGAUCACCCAUGUGAGGAUAUCGUAGGUGCGCAUUGGGACAAUCU | 11.9 | 103 |  | 
18 | UGCACGAGGCAAGGAUAUGCUGACAUGAGGAUCACCCAUGUGAGCAUGGGUCUGGUACGGGAUCAGCAGAAGGUGCACCGAGGU | 36.8 | 27.4 |  | 
19 | UGCAGACGAGGAUAUGAUUAAUAAUACAUGAGGAUCACCCAUGUAAUACUGAUCUAUGGAUCAGAAGGCGUCUGCU | 17.3 | 14.6 |  | 
20 | UGCAUGCUAGGAUAUACGGGACAUUAGGGUUCGUCGUAUGGACAUGAGGAUCACCCAUGUAGAAGGAGCGUGCU | 18.6 | 44.5 |  | 
21 | UGCCGCAACAACGCGGCGUCACAUGAGGAUCACCCAUGUUCACAGGAUAUGCGAUAGCCAACGAAGCAGAAGGGUGAUUACUUA |  |  | 53.7 | 219
22 | UGCCGUAGAGGAUAUACAUUGAAUUUGAUUCAUGUAAAACUACAUGAGGAUCACCCAUGUAGAAGGCUAUGGCU | 17.9 | 34.4 |  | 
23 | UGCGGUAGAGGAUAUACGUAGAUACAGAUUCAUGUAGAACUACAUGAGGAUCACCCAUGUAGAAGGCUAUCGCU | 39.2 | 482 |  | 
